KCNK3 inh = human KCNK3 channel inhibitors, primary screen, CHO cells, FluxOR thallium flux, B-score. AID 602410, 2012. FluxOR fluorescence; active compounds read low. 340,000 tested, 0.84% active. B-score at 10 µM;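 active means B-score under library mean minus 4 SD, starting fluorescence ratio at most library mean plus 5 SD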;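 further: more negative B-score means stronger inhibition of thallium flux through KCNK3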
KCNQ1 block = inhibitors of human KCNQ1 channel, primary screen, cell-based, thallium flux, high-throughput; B-score at 10 µM; Potassium voltage-gated channel subfamily KQT member 1 (Homo sapiens), P51787; CHO-K1 KCNQ1, FluxOR thallium flux fluorescence; active compounds read high; 310,000 tested, 1.3% active; AID 2642, 2010;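 active means compounds whose thallium flux B-score, printed positive for inhibition, exceeds three library SD while starting fluorescence stays within three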;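 further: channel opened by potassium depolarization with thallium stimulus after 20 min compound exposure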
KCNK9 inh = KCNK9 potassium channel inhibitors, primary screen, HEK293 cells, thallium flux; 310,000 tested, 1.2% active; Potassium channel subfamily K member 9 (Homo sapiens), Q9NPC2; AID 488922, 2010; B-score at 10 µM; FluxOR thallium flux fluorescence; active compounds read low;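 active means ratio B-score over 3 SD below the library mean, with starting fluorescence within 5 SD of its mean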;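 further: negative B-score means less thallium flux so channel inhibition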
hERG protect = hERG rescue from dofetilide block, primary screen, cell-based, CHO-hERG, FluxOR thallium flux, dofetilide IC70; AID 1511, 2009; 310,000 tested, 0.51% active; activation (rescue from dofetilide block), less the hit threshold, % at 10 µM; dofetilide IC70 present; Voltage-gated inwardly rectifying potassium channel KCNH2 (Homo sapiens), Q12809;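 active means activation above the mean of controls blocked by dofetilide plus 5 SD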;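 further: thallium influx through hERG after potassium depolarization seen as dye fluorescence rise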
Kir21 inh = inhibitors of mouse Kir2.1 inward-rectifier potassium channel | B-score at 10 µM | AID 1672, 2009 | 310,000 tested, 0.85% active | HEK293-Kir2.1, FluxOR thallium flux fluorescence; active compounds read low;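 active means fluorescence ratio B-score at or below minus 3 SD of library scores, with starting-brightness B-score within 2 SD, cut at about -4.2 in these data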;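 further: channel flux triggered by added potassium and thallium sulfate stimulus; B-score of peak minus minimum fluorescence over baseline after thallium stimulus; more negative B-score means stronger Kir2.1 block with less thallium influx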
Target sequence (P35561 whole entry, looked up): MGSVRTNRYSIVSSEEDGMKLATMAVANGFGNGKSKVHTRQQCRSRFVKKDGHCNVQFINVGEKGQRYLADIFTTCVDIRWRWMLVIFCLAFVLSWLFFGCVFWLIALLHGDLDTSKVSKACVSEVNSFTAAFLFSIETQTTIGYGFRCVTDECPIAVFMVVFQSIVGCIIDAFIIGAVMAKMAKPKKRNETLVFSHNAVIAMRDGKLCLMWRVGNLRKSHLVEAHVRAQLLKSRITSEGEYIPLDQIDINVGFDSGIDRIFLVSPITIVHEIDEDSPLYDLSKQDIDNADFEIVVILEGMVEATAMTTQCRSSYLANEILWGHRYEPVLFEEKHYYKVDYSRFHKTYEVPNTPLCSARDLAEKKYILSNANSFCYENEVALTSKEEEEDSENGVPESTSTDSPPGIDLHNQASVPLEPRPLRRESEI
KCNQ1 act = potentiators or activators of KCNQ1 channel, primary screen, cell-based, thallium flux, high-throughput. CHO-K1 KCNQ1, thallium flux FluxOR fluorescence; active compounds read high. B-score at 10 µM. 310,000 tested, 0.35% active. AID 2648, 2010;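 active means fluorescence ratio B-score, a plate-corrected score, at least three library SD, with initial intensity B-score within 5 SD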
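Doses: Single concentration per compound, DMSO matched to controls | Test system: KCNQ1-transfected CHO-K1 cells | Timing: 90 min dye loading and 20 min compound exposure, both at room temperature | Measured by: Kinetic FluxOR thallium fluorescence, 10-s 1-Hz baseline, 110-s post-stimulus read | Medium: Assay buffer with matched DMSO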
KCNK9 inh conf = KCNK9 potassium channel inhibitors, confirmation, HEK293 cells, thallium flux, duplicate. FluxOR thallium flux fluorescence. shares compounds with KCNK9 inh. inhibition, % at 10 µM. 4,900 tested, 43% active. AID 492992, 2010;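 active means thallium signal inhibited by more than 5 SD of the compound-free buffer control wells, on both duplicate plates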
Kir2-1 spec = mouse Kir2.1 channel inhibition, confirmation, selectivity assay for KCNK9 modulator project, cell-based, HEK293, thallium flux; shares compounds with KCNK9 inh; Kir2.1 cells, FluxOR thallium flux fluorescence; inhibition, % at 10 µM; 4,900 tested, 4% active; AID 492993, 2010;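 active means thallium signal drop more than 5 SD beyond the mean of the no-compound control wells, seen in both duplicate plates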;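 further: signal is fluorescence rise after thallium addition divided by baseline fluorescence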
HEK293 Tl ctr = thallium flux in non-induced HEK293 cells, confirmation, counter-screen for KCNK9 inhibitor project, cell-based, second counter screen, non-induced KCNK9-HEK293; shares compounds with KCNK9 inh; AID 492997, 2010; FluxOR thallium flux; 4,900 tested, 40% active; inhibition, % at 10 µM;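 active means thallium signal drop beyond 5 SD of the untreated control mean, on both duplicate plates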
KCNK3 inh conf = retest of human KCNK3 channel inhibitors, confirmation, CHO cells, FluxOR thallium flux, triplicate | shares compounds with KCNK3 inh | 2,400 tested, 99% active | FluxOR fluorescence; 0% buffer, 100% carvedilol maximal block | ratio percent of control, % at 10 µM;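 active means ratio percent of control, averaged over triplicates, above buffer control mean plus 5 SD, cut at about 64% in these data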;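 further: ratio is the fluorescence rise from min to max over baseline after thallium stimulus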
KCNK3 uninduced = thallium flux inhibition in non-induced cells, primary screen, counter-screen for KCNK3 inhibitor project, cell-based, non-induced KCNK3 line, FluxOR thallium, triplicate; shares compounds with KCNK3 inh; non-induced KCNK3 parental cells; active compounds read low; thallium flux ratio (lower = more inhibition) at 10 µM; 2,400 tested, 40% active;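 active means thallium flux ratio, averaged over three wells, more than 5 SD below the buffer control mean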;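 further: host cells are CHO cells without KCNK3 induction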
Large screens that a line does not name were inactive (follow-up assays come after a bar, where shown). Rows were chosen to be rich in hits. Some 3.7% of all compounds tested hit in one or more screens of this group.

CCOC(=O)COc1c(OC)cc(Cl)cc1C1Nc2ccccc2C(=O)N1c1cccc(C)c1 (configuration not stated)	KCNK3 inh -9.7, KCNK9 inh -9.1 | KCNK9 inh conf 48% | Kir2-1 spec inactive | HEK293 Tl ctr 38% | KCNK3 inh conf 111 | KCNK3 uninduced inactive
CCn1c(CCc2ccccc2)nc2ccccc21	none
Cc1cc(C)n2cc(CSCc3ccco3)nc2n1	KCNK3 inh -17 | KCNK3 inh conf 78 | KCNK3 uninduced inactive
FCCCOc1ccc(/C=N/OCc2ccc(Cl)cc2Cl)cc1	none | KCNK9 inh conf inactive | Kir2-1 spec inactive | HEK293 Tl ctr inactive
CN(C)c1ccc(C(CNC(=O)c2ccccc2)c2c[nH]c3ccccc23)cc1 (configuration not stated)	KCNK3 inh -9.2, KCNK9 inh -13 | KCNK9 inh conf 54% | Kir2-1 spec inactive | HEK293 Tl ctr 27% | KCNK3 inh conf 101 | KCNK3 uninduced 0.14
Cc1cc(Nc2ccc(Cl)cc2)n(-c2cccc(Cl)c2)n1	KCNK3 inh -9, KCNK9 inh -8.2 | KCNK9 inh conf 50% | Kir2-1 spec inactive | HEK293 Tl ctr 32% | KCNK3 inh conf 149 | KCNK3 uninduced 0.15
COc1ccc(NC(=O)CC2Oc3ccccc3NC2=O)c(OC)c1 (configuration not stated)	none
O=C(Nc1cccc(-c2nnc(-c3ccccc3)o2)c1)C1CCCCC1	KCNK3 inh -11, KCNK9 inh -8.8 | KCNK9 inh conf 34% | Kir2-1 spec inactive | HEK293 Tl ctr 30% | KCNK3 inh conf 96 | KCNK3 uninduced inactive
Cc1ccc(NC(=O)NC2CC(=O)N(c3ccc4c(c3)OCCO4)C2)cc1F (configuration not stated)	none
COc1ccccc1NC(=O)C(C)OC(=O)CCSc1ccc(F)cc1 (configuration not stated)	KCNK9 inh -16 | KCNK9 inh conf 62% | Kir2-1 spec inactive | HEK293 Tl ctr 30% | KCNK3 inh conf 120 | KCNK3 uninduced inactive
CC[C@@H](C)[C@H](CNC)NC[C@@H](Cc1cccc2ccccc12)NCCc1cccc(C(F)(F)F)c1	KCNQ1 block 9, KCNK9 inh -9.04, Kir21 inh -6.47 | KCNK9 inh conf 38.0% | Kir2-1 spec 52.0% | HEK293 Tl ctr 33.5%
COc1ccc(NC(=O)CSc2nnc(C3CCCCC3)n2-c2ccccc2)cc1	none | KCNK9 inh conf inactive | Kir2-1 spec inactive | HEK293 Tl ctr inactive
O=C1CC(=C(c2ccccc2)c2ccccc2)C(=O)N1CCN1CCN(c2cccc(Cl)c2)CC1	none | KCNK9 inh conf inactive | Kir2-1 spec inactive | HEK293 Tl ctr inactive
Cc1cccc(C)c1OCC(=O)Nc1cc(Cl)ccc1-n1cncn1	none
CCn1cnc2c1c(=O)n(Cc1csc(-c3ccccc3)n1)c(=O)n2Cc1ccccc1	none | KCNK9 inh conf inactive | Kir2-1 spec inactive | HEK293 Tl ctr inactive
O=C(Nc1ccc(Cl)cc1)Nc1ccccc1CC[N+](=O)[O-]	KCNK3 inh -11, KCNQ1 block 8 | KCNK3 inh conf 82 | KCNK3 uninduced inactive
CCOc1cc(S(=O)(=O)Nc2ccc(CC)cc2)ccc1Cl	none | KCNK9 inh conf inactive | Kir2-1 spec inactive | HEK293 Tl ctr inactive
Cc1noc(C)c1COc1ccccc1C(=O)NCCc1ccc(Cl)cc1	KCNK3 inh -9.4, KCNK9 inh -20 | KCNK9 inh conf 63% | Kir2-1 spec inactive | HEK293 Tl ctr 35% | KCNK3 inh conf 81 | KCNK3 uninduced inactive
O=C(O)/C=C\C(=O)NCc1cccnc1	none
O=[N+]([O-])c1ccc(O)c(C2CCCCC2)c1	KCNK3 inh -11 (no result: KCNQ1 block, KCNK9 inh, hERG protect, Kir21 inh, KCNQ1 act) | KCNK3 inh conf 127 | KCNK3 uninduced 0.14
Cn1c(=O)[nH]c(=O)c2c1nc(Br)n2Cc1ccccc1F	none | KCNK9 inh conf inactive | Kir2-1 spec inactive | HEK293 Tl ctr inactive
O=C(CSc1nc2ccccc2c(=O)n1CC1CCCO1)Nc1ccccc1Cl (configuration not stated)	KCNK3 inh -12, KCNK9 inh -7.6 | KCNK3 inh conf 104 | KCNK3 uninduced inactive
CCOCC(=O)Nc1cc(C(F)(F)F)ccc1Oc1cccc(Br)c1	KCNK9 inh -11.7 | KCNK9 inh conf 74.0% | Kir2-1 spec inactive | HEK293 Tl ctr 54.5% | KCNK3 inh conf 99.3 | KCNK3 uninduced inactive
Cc1cccn2c(=O)c(/C=C(\C#N)C(=O)NCc3ccco3)c(N3CCCCCC3)nc12	none | KCNK9 inh conf inactive | Kir2-1 spec inactive | HEK293 Tl ctr inactive
CCCNC(=O)c1ccc(N2CCC3(CC2)CC(c2ccccc2)=NO3)c([N+](=O)[O-])c1	none
C#CCN1C(C)=C(C(=O)OC)C(c2cccc([N+](=O)[O-])c2)C(C(=O)OCC)=C1C (configuration not stated)	KCNK3 inh -12 (no result: KCNQ1 block, KCNK9 inh, hERG protect, Kir21 inh, KCNQ1 act) | KCNK3 inh conf 109 | KCNK3 uninduced inactive
CCOc1cccc2sc(N(CCN(C)C)C(=O)c3ccc4ccccc4c3)nc12	KCNK3 inh -9.6, KCNK9 inh -9.4 | KCNK9 inh conf 36% | Kir2-1 spec inactive | HEK293 Tl ctr inactive | KCNK3 inh conf 118 | KCNK3 uninduced inactive
COc1cc2nc(SCc3c(C)noc3C)n(CCC3=CCCCC3)c(=O)c2cc1OC	KCNK3 inh -10, KCNK9 inh -14 | KCNK9 inh conf 28% | Kir2-1 spec 32% | HEK293 Tl ctr 32% | KCNK3 inh conf 125 | KCNK3 uninduced 0.14
COc1ccc(CN(C(=O)CSc2nnc(-c3c[nH]c4ccccc34)o2)c2ccc(F)cc2)cc1OC	KCNK3 inh -14, KCNK9 inh -8.8 | KCNK9 inh conf inactive | Kir2-1 spec inactive | HEK293 Tl ctr inactive | KCNK3 inh conf 105 | KCNK3 uninduced 0.13
Cc1ccc(SCC(=O)N/N=C/c2ccco2)cc1	none
CCN(CC)C(=O)CSc1nc2sc3c(c2c(=O)n1-c1ccc(C)cc1)CC(C)(C)SC3	KCNK3 inh -17 | KCNK9 inh conf inactive | Kir2-1 spec inactive | HEK293 Tl ctr 26% | KCNK3 inh conf 121 | KCNK3 uninduced 0.14
CC(C)C1OC(c2cccc(NC(=O)c3cccs3)c2)OCC1(C)C (configuration not stated)	KCNK3 inh -9.5, KCNK9 inh -8.5 | KCNK9 inh conf 50% | Kir2-1 spec inactive | HEK293 Tl ctr 44% | KCNK3 inh conf 114 | KCNK3 uninduced 0.16
COC(=O)c1ccc(CSc2nc3ccccc3c(=O)n2Cc2ccco2)o1	KCNK3 inh -11, KCNK9 inh -12 | KCNK9 inh conf inactive | Kir2-1 spec inactive | HEK293 Tl ctr 38% | KCNK3 inh conf 118 | KCNK3 uninduced inactive
O=C(NCc1ccc2c(c1)OCO2)c1ccc(-c2ccc(Cl)cc2)o1	KCNK3 inh -8.88, KCNK9 inh -8.62 | KCNK9 inh conf 27.0% | Kir2-1 spec inactive | HEK293 Tl ctr 26.5% | KCNK3 inh conf 140.3 | KCNK3 uninduced 0.123
Cc1ccc(NC(=O)CSc2nc3ccccc3nc2N2CCCC2)cc1	none | KCNK9 inh conf inactive | Kir2-1 spec inactive | HEK293 Tl ctr inactive

Screening results deposited in PubChem by Johns Hopkins Ion Channel Center.
